Bioassay records deposited in PubChem by The Scripps Research Institute Molecular Screening Center.
MC4R barr agon = agonists of human melanocortin 4 receptor (MC4R) beta-arrestin; U2OS MC4R beta-arrestin complementation, luminescence; percent of melanotan II response, DMSO zero; activation, % at 8.9 µM; hit rate 0.98% among 360,000;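 active means activation above a per-plate cutoff, the mean activation of sample wells on that plate plus 3 SD, cut at about 8% in these data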
AHR act = activators of human aryl hydrocarbon receptor; hit rate 2.5% among 320,000; AHR-responsive luciferase reporter cells, luminescence; activation, % at 5 µM; AID 2796; in the data active means activation above about 47%;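 further: 0% = vehicle wells and 100% = reference agonist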
MC4R antag cAMP = human MC4R antagonism in cAMP assay; MC4R-expressing cells, MTII-stimulated cAMP, LANCE TR-FRET; inhibition, % at 6.5 µM; hit rate 0.48% among 360,000;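 active means inhibition above its plate's cutoff, the mean of tested wells on that plate plus 3 SD, cut at about 29% in these data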;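 further: 0% = Melanotan II alone and 100% = Melanotan II plus saturating MCL0020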
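System: U2OS-MC4R stable cell line; Technique: Eu-cAMP/anti-cAMP TR-FRET, emission 671 nm; Repeats: single well per compound; Also added: Melanotan II; Dosing: one concentration, 6.5 µM nominal; Schedule: 30-min compound, 1-h challenge, 1-h detection, room temperature.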
HTR2A ag = activates the mouse 5-HT2A serotonin receptor; AID 624169; CHO-K1 mHTR2A beta-arrestin complementation, luminescence; percent of 30 µM serotonin response; hit rate 0.66% among 360,000; P35363; activation, % at 7.6 µM;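 active means activation above a run cutoff, the mean activation of all tested compounds plus 3 SD, cut at about 14% in these data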;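 further: 0% = plate median of compound wells and 100% = 30 µM serotonin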
Target sequence (P35363 whole entry, looked up): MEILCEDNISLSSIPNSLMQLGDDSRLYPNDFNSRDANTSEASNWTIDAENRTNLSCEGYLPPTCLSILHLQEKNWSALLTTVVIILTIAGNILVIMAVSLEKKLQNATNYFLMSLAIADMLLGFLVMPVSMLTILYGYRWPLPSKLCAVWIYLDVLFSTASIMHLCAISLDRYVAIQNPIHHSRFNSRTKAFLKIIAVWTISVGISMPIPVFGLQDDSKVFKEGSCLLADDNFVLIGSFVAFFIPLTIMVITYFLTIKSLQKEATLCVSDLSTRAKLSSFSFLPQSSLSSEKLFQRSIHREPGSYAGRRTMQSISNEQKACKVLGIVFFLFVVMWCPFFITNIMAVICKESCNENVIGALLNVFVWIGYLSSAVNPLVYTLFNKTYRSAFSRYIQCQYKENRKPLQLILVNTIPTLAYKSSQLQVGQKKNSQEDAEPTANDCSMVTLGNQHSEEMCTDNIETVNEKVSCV
GAA850 FXN act = frataxin GAA850 promoter activation; HEK293 lucGAA850 FXN promoter luciferase reporter, 24 h; percent of 10 µM SAHA response; hit rate 0.56% among 360,000; activation, % at 6 µM;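 active means activation above the average of all compounds screened plus 3 SD, cutoff fixed separately per campaign, cut at about 7.5% in these data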;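 further: 0% = DMSO wells and 100% = 10 µM SAHA wells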
The depositor's hits bear a star; / = no result given. This is a sample that favours compounds with a hit; in the whole collection about 4.7% have one here.

SMILES | MC4R barr agon | AHR act | MC4R antag cAMP | HTR2A ag | GAA850 FXN act
C=C(C)CN(CC)C(=O)CSc1nc2ncc(Cl)cc2[nH]1 | -1 | 69* | 10 | 1 | 2
CCCCCCn1c(COc2ccccc2F)nnc1SCC(=O)NC1CCS(=O)(=O)C1 (centres undefined) | 1 | / | 9 | -6 | -1
CCOC(=O)c1cnn(-c2ccccn2)c1N | -1 | -5 | 2 | 3 | 2
Cc1ccc(NC(=O)CCCNC(=O)c2ccc(Cl)cc2)c(O)c1 | -1 | 60* | 8 | 1 | 2
CC(=O)c1c(-c2ccc(C)cc2)nc2c3ccccc3ccn12 | 1 | 59* | 8 | 1 | 4
CS(=O)(=O)Nc1ccc2c(c1)[C@H]1C[C@H](CC(=O)NCc3cccc(F)c3)O[C@@H](CO)[C@H]1O2 | 0 | / | 13 | -4 | -1
O=C(NNc1nc2ccccc2s1)Nc1ccc(F)cc1 | 2 | 75* | -9 | 5 | 4
Cn1nc(C(F)(F)F)c2cc(C(=O)Nc3ccc(F)cc3F)sc21 | 0 | -2 | -1 | -2 | 0
CC(O)CNc1nc2ccccc2n1-c1ncnc2sc3c(c12)CCC3 (centres undefined) | 1 | 59* | -5 | 18* | -1
CC(OC(=O)CCCN=C1NS(=O)(=O)c2ccccc21)C(=O)c1ccccc1 (centres undefined) | -3 | 59* | 1 | 2 | 0
Cc1cccc2c3nc4ccccc4nc3n(C)c12 | 0 | 69* | 12 | -1 | 6
O=C(OCc1c(Cl)cccc1Cl)c1cccnc1 | -1 | -1 | 9 | 1 | -1
CC(=O)N1SC(N)=NC1c1ccccc1 (centres undefined) | -2 | 1 | -3 | 1 | 0
COc1ccc(Cc2c(C(C)(C)C)nc3c(C)cc(Br)cn23)c(C)c1 | / | / | / | -1 | /
O=c1c2c(-c3ccccc3)csc2nc2c3ccccc3c(NCCN3CCOCC3)nn12 | 9.3* | / | -5 | 0 | 3
COc1ccccc1-c1cc2ccccc2[nH]1 | -1 | 64* | -2 | -3 | 4
Cc1ccc(NC(=O)CC2S/C(=N/c3nccs3)N(C)C2=O)cc1C (centres undefined) | 8.6* | 53* | -2 | 7 | 2
O=C(N/N=C/c1ccc2c(c1)OCO2)c1cc2ccccc2o1 | 0 | 69* | -7 | -4 | 0
C#CCOCCOCCOCCNc1nc(N2CCN(C(=O)CCCCCCCCCCNC(=O)[C@H](CCCCN)n3cc(CCO)nn3)CC2)nc(N2CCN(C(=O)CCCCCCCCCCNC(=O)[C@H](CCCN=C(N)N)n3cc(C[C@@H](C)CC)nn3)CC2)n1 | -2 | 2 | 78* | -10 | 0
N#CCC(=O)N/N=C/c1cn(Cc2ccc(Cl)cc2Cl)c2ccccc12 | 17* | 23 | 1 | -2 | 1
COc1cc(NC(=O)CSc2nnnn2Cc2ccc3c(c2)OCO3)cc(OC)c1 | -1 | 71* | 5 | 0 | 3
CCOC(=O)c1cc(NC(=O)N2CCCc3ccccc32)c(C)nc1C | 1 | 14 | 2 | -1 | 0
COc1ccc(-c2cn3c(C)c(C(=O)N4CCCc5ccccc54)sc3n2)cc1 | -1 | -8 | 10 | 2 | -2
CCn1c2ccccc2c2cc(NC(=O)C(C)C)ccc21 | -4 | 37 | 13 | 0 | 4
Cc1ccc2nc(-c3ccc4c(c3)OCCO4)cn2c1 | -1 | -9 | -8 | -6 | -11
Cc1ccc(N=Nc2ccc(O)c3ncccc23)cc1C | -4 | 46 | 15 | 0 | 2
